For 26 molecules, Ki and Ratio Ki results are on record in ChEMBL document CHEMBL1157503, “Affinity of 3-acyl substituted 4-quinolones at the benzodiazepine site of GABA(A) receptors” (Bioorg Med Chem, 2008).

Test [1] deals with T1, GABA-A receptor; alpha-1/beta-2/gamma-2 (Homo sapiens, UniProt P14867+P18507+P47870).
T1 sequence (P14867 whole entry): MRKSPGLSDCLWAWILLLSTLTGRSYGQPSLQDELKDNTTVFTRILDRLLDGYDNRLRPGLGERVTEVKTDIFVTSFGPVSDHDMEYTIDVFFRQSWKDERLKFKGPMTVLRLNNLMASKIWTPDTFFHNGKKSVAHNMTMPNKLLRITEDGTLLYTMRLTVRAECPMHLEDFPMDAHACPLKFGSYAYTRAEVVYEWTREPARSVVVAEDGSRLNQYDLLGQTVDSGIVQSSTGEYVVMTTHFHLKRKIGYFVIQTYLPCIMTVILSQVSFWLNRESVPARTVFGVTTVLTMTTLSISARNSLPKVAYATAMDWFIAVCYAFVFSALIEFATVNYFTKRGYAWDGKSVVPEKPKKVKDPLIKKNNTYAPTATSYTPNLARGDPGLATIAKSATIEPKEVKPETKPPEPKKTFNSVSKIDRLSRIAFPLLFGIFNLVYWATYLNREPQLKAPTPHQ
T1 sequence (P47870 whole entry): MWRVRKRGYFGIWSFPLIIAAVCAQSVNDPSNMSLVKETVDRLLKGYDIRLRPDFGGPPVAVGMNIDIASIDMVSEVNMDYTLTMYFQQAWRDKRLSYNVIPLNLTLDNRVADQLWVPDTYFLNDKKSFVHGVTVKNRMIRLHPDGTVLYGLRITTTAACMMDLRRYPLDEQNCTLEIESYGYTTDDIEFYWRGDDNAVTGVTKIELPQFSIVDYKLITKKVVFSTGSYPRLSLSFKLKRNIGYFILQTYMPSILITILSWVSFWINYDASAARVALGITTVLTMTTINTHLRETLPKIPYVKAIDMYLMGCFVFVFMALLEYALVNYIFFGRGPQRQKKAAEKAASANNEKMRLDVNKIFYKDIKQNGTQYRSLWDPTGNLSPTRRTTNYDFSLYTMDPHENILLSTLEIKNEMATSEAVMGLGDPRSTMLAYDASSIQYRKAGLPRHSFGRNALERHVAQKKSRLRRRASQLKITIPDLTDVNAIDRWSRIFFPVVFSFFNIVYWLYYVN
T1 sequence (P18507 whole entry): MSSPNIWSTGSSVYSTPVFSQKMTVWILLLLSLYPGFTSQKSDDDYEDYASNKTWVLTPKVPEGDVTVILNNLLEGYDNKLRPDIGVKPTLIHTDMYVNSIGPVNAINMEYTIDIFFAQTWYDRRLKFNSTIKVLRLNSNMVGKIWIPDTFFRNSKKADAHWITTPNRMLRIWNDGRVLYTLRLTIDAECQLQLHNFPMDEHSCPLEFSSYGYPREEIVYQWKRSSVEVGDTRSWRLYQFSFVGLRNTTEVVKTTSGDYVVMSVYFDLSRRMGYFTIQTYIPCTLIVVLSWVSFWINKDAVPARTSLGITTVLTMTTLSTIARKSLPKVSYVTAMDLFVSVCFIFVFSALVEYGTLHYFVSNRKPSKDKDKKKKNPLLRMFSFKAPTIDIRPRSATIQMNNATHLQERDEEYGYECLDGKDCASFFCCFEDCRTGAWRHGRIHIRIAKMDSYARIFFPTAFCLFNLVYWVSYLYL
The test is described as follows: Displacement of [3H]flumazenil from human recombinant GABAA alpha-1-beta-2-gamma-2S receptor expressed in HEK293 cells. The test is classed as cell-based. Summed up: (§1)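 HEK 293 membranes expressing human α1β2γ2s, α2β2γ2s or α3β2γ2s receptors, about 25 µg protein per 0.55 ml assay in Tris-citrate (50 mM, pH 7.1). Incubated with 1 nM ³H-flumazenil (final) for 40 min at 0–4 °C, then GF/C filtration and ice-cold washes. Nonspecific binding was set with 1 µM clonazepam. […] Mean ± SD of three determinations.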
(In general: Loss of bound radioactivity is the signal in a displacement assay; it reports binding, not function.)

Test [2] can be described thus: Displacement of [3H]flumazenil from human recombinant GABAA alpha-2-beta-2-gamma-2S receptor expressed in HEK293 cells. Format: cell-based. Summed up:
as §1

For test [3], the species on record is Homo sapiens. Description: Selectivity ratio of Ki for human recombinant GABAA alpha-3-beta-2-gamma-2S receptor to Ki for human recombinant GABAA alpha-1-beta-2-gamma-2S receptor. The method, boiled down:
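Ratio of the Ki at human α3β2γ2s to the Ki at human α1β2γ2s, both from ³H-flumazenil (1 nM) displacement in HEK 293 membranes (40 min, 0–4 °C, 1 µM clonazepam nonspecific).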

Test [4] is filed under the species Homo sapiens. The test is described as follows: Selectivity ratio of Ki for human recombinant GABAA alpha-2-beta-2-gamma-2S receptor to Ki for human recombinant GABAA alpha-1-beta-2-gamma-2S receptor. Summed up: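 Displacement of 1 nM [3H]flumazenil from HEK 293 membranes expressing human α2β2γ2s or α1β2γ2s receptors (about 25 µg protein per 0.55 ml), in 50 mM Tris-citrate pH 7.1, 40 min at 0–4 °C. Filtered on glass fibre. Nonspecific binding with 1 µM clonazepam. IC50 from 4–6 concentrations. […] Ratio is Ki α2/Ki α1.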

A short description of test [5]: Displacement of [3H]flumazenil from human recombinant GABAA alpha-3-beta-2-gamma-2S receptor expressed in HEK293 cells. The test is classed as cell-based. The method, boiled down: as §1
A short description of test [6]: Displacement of [3H]flumazenil from GABAA receptor in rat cortical membrane. Format: cell membranes. Summed up:
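Rat cortex homogenized in Tris-HCl (30 mM, pH 7.4), washed by repeated centrifugation at 27,000g, incubated 30 min at 37 °C, then stored at −20 °C. About 50 µg protein per 0.55 ml assay in Tris-citrate (50 mM, pH 7.1) was incubated with 1 nM ³H-flumazenil for 40 min at 0–4 °C, then filtered on GF/C. Nonspecific binding was set with 1 µM clonazepam.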

pKi: −log10 of the molar value.

In general, pKi refers to the negative decadic logarithm of the Ki, by convention in mol/L. Turning to `CCCCC(=O)c1c[nH]c2ccc(CCCc3ccccc3)cc2c1=O`, the pKi in test [1] is 8.49; in test [2] it was 7.80; in test [5], 7.84; in test [6] it was 8.60. The results for the Ratio Ki in test [3] and in test [4] were 4 and 5, respectively.

For `CCCCC(=O)c1c[nH]c2ccc(Br)cc2c1=O`, in test [6], the pKi is 9.27.

Regarding `CCc1ccc2[nH]cc(C(=O)CC3CCCC3)c(=O)c2c1`, the pKi in test [1] is 8.29; in test [2], 7.51; in test [5], 7.13; in test [6], 8.10. The Ratio Ki was found to be 15 in test [3] and 6 in test [4].

As for `CCCCC(=O)c1c[nH]c2ccc(Cc3cccnc3)cc2c1=O`, the results for the pKi in test [1], in test [5] and in test [6] were 9.92, 8.66 and 9.57, respectively. Besides, the Ratio Ki in test [3] amounted to 18.

On to `CCc1ccc2[nH]cc(C(=O)CCC(C)(C)C)c(=O)c2c1`, for which, in test [6], the negative-log Ki (pKi) was 7.72.

With `CCCCC(=O)c1c[nH]c2ccc(Cc3ccc4ccccc4c3)cc2c1=O`, the negative logarithm of the Ki (pKi) in test [1] is 8.57; in test [2], 7.66; in test [5] it was 8.06; in test [6], 8.89. In addition, the results for the Ratio Ki in test [3] and in test [4] were 3 and 8, respectively.

Regarding `O=C(CC1CCCC1)c1c[nH]c2ccc(Cc3ccccc3)cc2c1=O`, the values for the pKi in test [1], in test [5] and in test [6] were 9.29, 7.89 and 9.00, respectively. In addition, the Ratio Ki in test [3] stood at 25.

With `O=C(CC1CCCC1)c1c[nH]c2ccc(Cc3cccnc3)cc2c1=O`, the negative logarithm of the Ki (pKi) in test [1] is 9.06; in test [5] it was 7.64; in test [6] it was 8.82. The Ratio Ki in test [3] stood at 26.

Molecule `CCCCCC(=O)c1c[nH]c2ccc(CC)cc2c1=O` gave a negative logarithm of the Ki (pKi) in test [6] of 9.01.

In test [6], `CCCCC(=O)c1c[nH]c2ccc(-c3ccccc3)cc2c1=O` had a negative logarithm of the Ki (pKi) of 7.55.

Regarding `CCCCC(=O)c1c[nH]c2ccc(Cc3ccncc3)cc2c1=O`, the negative-log Ki (pKi) in test [1] was 9.41; in test [2], 8.57; in test [5], 8.68; in test [6], 9.28. Also, the Ratio Ki amounted to 5 in test [3] and 7 in test [4].

`CCOC(=O)c1c[nH]c2ccc(Cc3ccccc3)cc2c1=O`: the Ratio Ki in test [3] came out at 27. Further, the results for the negative logarithm of the Ki (pKi) in test [5] and in test [6] were 8.14 and 8.85, respectively.

As for `CCCCC(=O)c1c[nH]c2ccc(CC)cc2c1=O`, the pKi in test [1] was 9.42; in test [2], 8.80; in test [5], 8.55; in test [6] it was 9.05. For the same molecule, the Ratio Ki in test [3] worked out at 7; in test [4], 4.

As to `CCCCC(=O)c1c[nH]c2ccccc2c1=O`, the figures for the pKi in test [1], in test [5] and in test [6] were 9.01, 8.04 and 8.66, respectively. In test [3], the Ratio Ki stood at 9.

`CCCCC(=O)c1c[nH]c2ccc(Cc3ccccc3)cc2c1=O`: the pKi in test [1] was 9.92; in test [2], 9.40; in test [5] it was 9.21; in test [6] it was 9.77. Moreover, the figures for the Ratio Ki in test [3] and in test [4] were 5 and 3, respectively.

Take `CCCCC(=O)c1c[nH]c2ccc(CCc3ccccc3)cc2c1=O`: the negative logarithm of the Ki (pKi) in test [1] is 9.28; in test [2] it was 8.77; in test [5], 8.96; in test [6], 9.38. Moreover, the Ratio Ki is 2 in test [3] and 3 in test [4].

Molecule `CCc1ccc2[nH]cc(C(=O)Cc3ccccc3)c(=O)c2c1` gave a pKi in test [6] of 7.16.

Take `CCCC(=O)c1c[nH]c2ccc(Cc3ccccc3)cc2c1=O`: the pKi in test [1] is 9.92; in test [2] it was 9.09; in test [5], 8.81; in test [6], 9.66. The Ratio Ki worked out at 13 in test [3] and 7 in test [4].

The molecule `CCCCC(=O)c1c[nH]c2ccc([N+](=O)[O-])cc2c1=O` showed a negative logarithm of the Ki (pKi) in test [6] of 9.06.

For `CCc1ccc2[nH]cc(C(=O)CCC(C)C)c(=O)c2c1`, in test [6], the pKi is 8.60.

Consider `CCOC(=O)c1cnc2ccc(Cc3ccccc3)cc2c1O`, for which the negative logarithm of the Ki (pKi) in test [1] was 9.57.

As to `CCOC(=O)c1cnc2ccc(CC)cc2c1O`, the negative-log Ki (pKi) in test [1] was 8.23; in test [5], 7.28; in test [6], 7.70. The Ratio Ki in test [3] was 9.

As to `CCCCC(=O)c1c[nH]c2ccc(Cc3ccccn3)cc2c1=O`, the pKi in test [1] was 9.85; in test [5], 8.66; in test [6], 9.64. Further, the Ratio Ki in test [3] turned out to be 16.

`CCc1ccc2[nH]cc(C(=O)CC(C)CC)c(=O)c2c1` (stereo unspecified): the negative logarithm of the Ki (pKi) in test [6] is 7.74.

Regarding `CCCCCCC(=O)c1c[nH]c2ccc(CC)cc2c1=O`, the negative logarithm of the Ki (pKi) in test [6] is 8.68.

Turning to `CCc1ccc2[nH]cc(C(=O)CC3CCCCC3)c(=O)c2c1`, the pKi in test [6] is 7.52.
